Consider five compounds from ChEMBL document CHEMBL1123939, “Evaluation of isomeric 4-(chlorohydroxyphenyl)-1,2,3,4-tetrahydroisoquinolines as dopamine D-1 antagonists” (J Med Chem, 1987).

Active and inactive are the calls of the source. The rule behind the calls is not given here.

Common to all, as to type: protein assay
In assay [1] the target is T1, Adenylate cyclase (Rattus norvegicus) (UniProt D4A3N4+P26770+Q04400+P26769+Q03343+P40146+Q8CFM9+P21932). The assay can be described thus: Inhibition of dopamine sensitive adenylate cyclase at 1 uM; […].
For assay [2], the target named is T1, Adenylate cyclase (Rattus norvegicus). The assay can be described thus: Inhibition of dopamine sensitive adenylate cyclase at 10 uM.
For assay [3] the target is unchanged. Description: Inhibition of dopamine sensitive adenylate cyclase at 100 uM.
Assay [4] shares this target. Description: Inhibition of dopamine sensitive adenylate cyclase at 30 uM.
The target is the same in assay [5]. The assay can be described thus: Inhibition of dopamine sensitive adenylate cyclase at 10 uM; No inhibition.
Assay [6] has the same target. The assay can be described thus: Inhibition of dopamine sensitive adenylate cyclase at 100 uM; No inhibition.
Assay [7] shares this target. The assay can be described thus: Inhibition of dopamine sensitive adenylate cyclase at 0.01 uM. The gist of the method: (§1)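 Rat retinas homogenized in 150 vol/wt 2.0 mM Tris-HCl pH 7.4 with 2 mM EDTA. Incubated 20 min, 30 °C. Stopped with SDS/ATP/cyclic AMP containing [3H]cyclic AMP, then heated 85 °C, 2 min.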
Assay [8] has the same target. The assay can be described thus: Inhibition of dopamine sensitive adenylate cyclase at 0.1 uM. A digest of the protocol: as §1
Assay [9] shares this target. The assay can be described thus: Inhibition of dopamine sensitive adenylate cyclase at 1 uM. The gist of the method: as §1

As usually defined, the inhibition is the drop in the measured response relative to a control, in per cent. For `Oc1cccc(C2CNCc3ccccc32)c1` (stereo unspecified), the inhibition entry in assay [1] is “inactive”. The inhibition in assay [2] was 8.8%; in [3], 22.9%.
On to `Oc1cc(C2CNCc3ccccc32)ccc1Cl` (stereo unspecified), for which, in assay [1], the inhibition entry was “inactive”. Also, the values for the inhibition in assay [2] and in assay [3] were 8.9% and 26.3%, respectively.
In the case of `CN1Cc2ccccc2C(c2ccc(Cl)c(O)c2)C1` (stereo unspecified), the inhibition entry in assay [1] is “inactive”. The results for the inhibition in assay [2], in assay [3] and in assay [4] were 21%, 57.9% and 45.1%, respectively.
On to `Oc1ccc(C2CNCc3ccccc32)cc1Cl` (stereo unspecified), for which the inhibition entry in assay [1], in assay [5] and in [6] was “inactive” each time.
`CN1CCc2cc(Cl)c(O)cc2[C@@H](c2ccccc2)C1`: the inhibition was 23.2% in assay [7], 59.9% in assay [8] and 74.3% in assay [9].
